# What was measured:
# [1] = system: Rattus norvegicus; test: Compound was evaluated in developing adjuvant arthritis model rats for its effect on paw edema.; assay type: functional; design: concentration or dose not given beside the values
# Outline: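 Female Allen and Hanbury hooded rats, five per group. Right hind paw injected sc on day 0 with heat-killed M. tuberculosis in paraffin oil (5 mg/mL). Compounds given orally as sodium salts in water. Paw volumes of both hind paws measured days 1–4, 1 h after dosing. Percent inhibition taken from area under the curve of the between-paw volume difference.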
# [2] = system: Rattus norvegicus; test: Hepatic effect assessed by increase in liver weight after 14 days of dosing at 60 mg/kg orally.; assay type: functional
# Outline: (§1)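 Type II collagen arthritis rats, eight per group, daily oral dosing as sodium salts in water for 14 days. Liver weight recorded at termination and expressed as percentage change versus normal animals.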
# [3] = system: Rattus norvegicus; test: Hepatic effect assessed by increase in catalase levels after 14 days of dosing at 60 mg/kg orally.; assay type: functional
# Outline: (§2)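 Type II collagen arthritis rats, eight per group, given oral sodium salts daily for 14 days. At termination liver homogenized in ice-cold 0.25 M sucrose and spun 2000 rpm 10 min. Catalase followed by decline in A240 from H2O2 breakdown, expressed as first-order rate constant K. Result given as % change versus normals.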
# [4] = system: Rattus norvegicus; test: Radiographic change was judged in the area of the tarsus region, using an arbitrary scoring system upon termination of the test (14 days dosing of 60 mg/kg) in a model of type II collagen arthritis in the rat.; assay type: functional; conditions: 336 h
# Outline: (§3)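 Type II collagen arthritis rats, eight per group, oral sodium salts daily from grouping (day 1). Hind limbs X-rayed post mortem. Tibia/talus and tarsus damage scored 0–3 per foot by two observers and averaged; left and right summed (max 6). Compared with arthritic controls by Mann–Whitney U test.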
# [5] = system: Rattus norvegicus; test: Radiographic change was judged in the area of the talus joint, using an arbitrary scoring system upon termination of the test (14 days dosing of 60 mg/kg) in a model of type II collagen arthritis in the rat.; assay type: functional; conditions: 336 h; outline: as §3
# [6] = Partition coefficient (logP); assay type: physicochemical; conditions: octanol/water
# Outline: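 Compound dissolved in disodium hydrogen phosphate/citric acid buffer pH 7.4 and partitioned against equal volume octan-1-ol. Buffer-phase UV absorbance read before and after partitioning near λmax. P′ from the octanol:buffer absorbance ratio.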
# [7] = biological target: Prostaglandin G/H synthase 1 (Ovis aries) (UniProt P05979); test: Inhibition of prostaglandin synthetase in sheep seminal vesicle
# Prostaglandin G/H synthase 1 (Ovis aries), sequence (P05979 whole entry, looked up): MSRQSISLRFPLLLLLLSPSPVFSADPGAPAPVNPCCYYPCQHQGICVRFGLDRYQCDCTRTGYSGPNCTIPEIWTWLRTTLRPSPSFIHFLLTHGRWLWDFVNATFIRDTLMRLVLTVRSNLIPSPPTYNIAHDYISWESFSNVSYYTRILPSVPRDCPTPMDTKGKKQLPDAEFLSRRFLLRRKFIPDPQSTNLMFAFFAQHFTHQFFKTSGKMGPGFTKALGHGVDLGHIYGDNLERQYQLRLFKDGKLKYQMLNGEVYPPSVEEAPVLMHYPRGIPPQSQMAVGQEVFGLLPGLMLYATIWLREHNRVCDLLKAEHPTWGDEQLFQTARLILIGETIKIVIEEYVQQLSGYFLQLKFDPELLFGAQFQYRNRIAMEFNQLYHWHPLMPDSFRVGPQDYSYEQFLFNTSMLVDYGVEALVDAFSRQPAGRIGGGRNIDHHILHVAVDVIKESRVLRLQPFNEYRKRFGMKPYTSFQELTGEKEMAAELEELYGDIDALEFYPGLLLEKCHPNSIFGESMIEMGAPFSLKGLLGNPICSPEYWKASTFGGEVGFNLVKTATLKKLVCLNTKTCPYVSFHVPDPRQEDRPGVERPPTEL
# [8] = organism: Rattus norvegicus; test: Percent decrease in serum haptoglobin evaluated in a developing adjuvant arthritis model rats.
# [9] = system: Rattus norvegicus; test: Hepatic effect assessed by increase in catalase levels after 14 days of dosing at 100 mg/kg orally.; assay type: functional; outline: as §2
# [10] = biological target: Prostaglandin G/H synthase 1 (Ovis aries) (UniProt P05979); test: Inhibition of prostaglandin synthetase in sheep seminal vesicle; remark: listed apart in the source
# [11] = system: Rattus norvegicus; test: Radiographic change was judged in the area of the talus joint, using an arbitrary scoring system upon termination of the test (14 days dosing of 20 mg/kg)in a model of type II collagen arthritis in the rat.; assay type: functional; conditions: 336 h; outline: as §3
# [12] = system: Rattus norvegicus; test: Radiographic change was judged in the area of the talus joint, using an arbitrary scoring system upon termination of the test (14 days dosing of 100 mg/kg)in a model of type II collagen arthritis in the rat.; assay type: functional; conditions: 336 h; outline: as §3
# [13] = […] level determined in rat type II collagen arthritis model after 14 days dosing of 20 mg/kg.; assay type: functional
# Outline: (§4)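 Rat type II collagen arthritis, eight rats per group, daily oral dosing as sodium salts in water for 14 days. Plasma haptoglobin determined at termination and compared with normal and arthritic controls by Student's t test.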
# [14] = system: Rattus norvegicus; test: Plasma level in type II collagen arthritis model after 14 days of dosing at 40 mg/kg.; assay type: functional, organism-based; design: dose 40 mg/kg
# Outline: (§5)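 Type II collagen arthritis rats dosed orally for 14 days. Plasma drug level measured by reverse-phase C-18 HPLC with UV detection at 282 nm.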
# [15] = […] level determined in rat type II collagen arthritis model after 14 days dosing of 60 mg/kg.; assay type: functional; outline: as §4
# [16] = system: Rattus norvegicus; test: Hepatic effect assessed by increase in liver weight after 14 days of dosing at 20 mg/kg orally.; assay type: functional; outline: as §1
# [17] = system: Rattus norvegicus; test: Hepatic effect assessed by increase in liver weight after 14 days of dosing at 100 mg/kg orally.; assay type: functional; outline: as §1
# [18] = […] level determined in rat type II collagen arthritis model after 14 days dosing of 40 mg/kg.; assay type: functional; outline: as §4
# [19] = organism: Homo sapiens; test: Inhibition of human PGE-2 production.; assay type: functional
# Outline: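 Human blood mononuclear cells from healthy volunteers stimulated with 2.5 μg/mL phytohaemagglutinin and incubated 24 h with compound (sodium salt). PGE2 measured by RIA.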
# [20] = system: Rattus norvegicus; test: Radiographic change was judged in the area of the tarsus region, using an arbitrary scoring system upon termination of the test (14 days dosing of 60 mg/kg)in a model of type II collagen arthritis in the rat.; assay type: functional; conditions: 336 h; outline: as §3
# [21] = system: Rattus norvegicus; test: Hepatic effect assessed by increase in liver weight after 14 days of dosing at 40 mg/kg orally.; assay type: functional; outline: as §1
# [22] = system: Rattus norvegicus; test: Plasma level in type II collagen arthritis model after 14 days of dosing at 20 mg/kg.; assay type: functional, organism-based; design: dose 20 mg/kg; outline: as §5
# [23] = system: Rattus norvegicus; test: Radiographic change was judged in the area of the tarsus region, using an arbitrary scoring system upon termination of the test (14 days dosing of 100 mg/kg)in a model of type II collagen arthritis in the rat.; assay type: functional; conditions: 336 h; outline: as §3
# [24] = system: Rattus norvegicus; test: Hepatic effect assessed by increase in catalase levels after 14 days of dosing at 20 mg/kg orally.; assay type: functional; outline: as §2
# [25] = system: Rattus norvegicus; test: Hepatic effect assessed by increase in catalase levels after 14 days of dosing at 40 mg/kg orally.; assay type: functional; outline: as §2
# [26] = biological target: T1, Cyclooxygenase (Rattus norvegicus, UniProt P35355+Q63921); test: Inhibition of prostaglandin synthetase in rat renal medulla; assay type: functional, tissue-based
# T1 sequence (P35355 whole entry): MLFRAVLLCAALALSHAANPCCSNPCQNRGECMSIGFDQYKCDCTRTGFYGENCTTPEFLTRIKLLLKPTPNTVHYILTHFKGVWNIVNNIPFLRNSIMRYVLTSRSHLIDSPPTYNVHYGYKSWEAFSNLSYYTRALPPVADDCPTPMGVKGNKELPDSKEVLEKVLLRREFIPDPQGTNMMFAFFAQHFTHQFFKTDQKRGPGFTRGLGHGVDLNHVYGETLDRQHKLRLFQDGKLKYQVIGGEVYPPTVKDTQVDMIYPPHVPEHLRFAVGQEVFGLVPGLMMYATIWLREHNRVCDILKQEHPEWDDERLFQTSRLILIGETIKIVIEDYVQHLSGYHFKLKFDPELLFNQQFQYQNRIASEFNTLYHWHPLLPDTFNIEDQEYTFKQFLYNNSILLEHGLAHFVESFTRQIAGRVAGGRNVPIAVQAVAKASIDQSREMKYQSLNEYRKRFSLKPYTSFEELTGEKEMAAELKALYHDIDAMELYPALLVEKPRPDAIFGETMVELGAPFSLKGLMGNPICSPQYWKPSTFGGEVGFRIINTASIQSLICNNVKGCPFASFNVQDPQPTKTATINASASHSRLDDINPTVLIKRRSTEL
# T1 sequence (Q63921 whole entry): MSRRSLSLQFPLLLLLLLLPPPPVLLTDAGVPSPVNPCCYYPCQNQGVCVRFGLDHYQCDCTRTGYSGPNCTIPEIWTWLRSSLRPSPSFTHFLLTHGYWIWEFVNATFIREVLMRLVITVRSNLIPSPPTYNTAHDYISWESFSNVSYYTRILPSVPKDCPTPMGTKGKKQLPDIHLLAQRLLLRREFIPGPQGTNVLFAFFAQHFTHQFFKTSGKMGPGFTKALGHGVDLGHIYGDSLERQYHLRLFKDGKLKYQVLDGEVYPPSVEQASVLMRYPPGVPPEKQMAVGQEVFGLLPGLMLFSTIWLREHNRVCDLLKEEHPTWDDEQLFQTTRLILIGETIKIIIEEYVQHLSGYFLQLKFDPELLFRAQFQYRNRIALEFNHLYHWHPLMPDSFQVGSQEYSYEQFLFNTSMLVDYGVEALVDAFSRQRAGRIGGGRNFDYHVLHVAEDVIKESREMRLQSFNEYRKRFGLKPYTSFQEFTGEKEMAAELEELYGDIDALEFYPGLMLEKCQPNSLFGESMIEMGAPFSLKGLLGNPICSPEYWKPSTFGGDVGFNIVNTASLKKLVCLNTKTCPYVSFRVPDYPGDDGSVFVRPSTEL
# Outline: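 Same cyclooxygenase protocol run on rat renal medulla homogenate: 5 min 30 °C preincubation with glutathione 1 mM and adrenaline 625 μM. Prostaglandin/thromboxane area compared with the no-drug control.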
# [27] = system: Rattus norvegicus; test: Radiographic change was judged in the area of the tarsus region, using an arbitrary scoring system upon termination of the test (14 days dosing of 20 mg/kg)in a model of type II collagen arthritis in the rat.; assay type: functional; conditions: 336 h; outline: as §3
# [28] = system: Rattus norvegicus; test: Plasma level in type II collagen arthritis model after 14 days of dosing at 60 mg/kg.; assay type: functional, organism-based; design: dose 60 mg/kg; outline: as §5
# [29] = system: Rattus norvegicus; test: Radiographic change was judged in the area of the talus joint, using an arbitrary scoring system upon termination of the test (14 days dosing of 40 mg/kg)in a model of type II collagen arthritis in the rat.; assay type: functional; conditions: 336 h; outline: as §3
# [30] = system: Rattus norvegicus; test: Radiographic change was judged in the area of the talus joint, using an arbitrary scoring system upon termination of the test (14 days dosing of 60 mg/kg)in a model of type II collagen arthritis in the rat.; assay type: functional; conditions: 336 h; outline: as §3
# [31] = […] level determined in rat type II collagen arthritis model after 14 days dosing of 100 mg/kg.; assay type: functional; outline: as §4
# [32] = system: Rattus norvegicus; test: Radiographic change was judged in the area of the tarsus region, using an arbitrary scoring system upon termination of the test (14 days dosing of 40 mg/kg)in a model of type II collagen arthritis in the rat.; assay type: functional; conditions: 336 h; outline: as §3
# [33] = system: Rattus norvegicus; test: Plasma level in type II collagen arthritis model after 14 days of dosing at 100 mg/kg.; assay type: functional, organism-based; design: dose 100 mg/kg; outline: as §5
smiles,measurement,setting,value
CC(C)(OCc1ccc(-c2ccc(Cl)cc2)cc1)C(=O)O [CLOBUZARIT],Inhibition,[1],48%
same,Change,[2],19%
same,Change,[3],164%
same,inhibition in vivo at 60 mg/kg,[4],41%
same,inhibition in vivo at 60 mg/kg,[5],64%
same,logP,[6],1.52
same,IC50,[7],950 µM
same,Decrease,[8],31%
Cc1nc(-c2ccc(Cl)cc2)oc1COC(C)(C)C(=O)O [ROMAZARIT],Inhibition,[1],73%
same,Change,[2],4%
same,Change,[9],19%
same,IC50,[10],6500 µM
same,inhibition in vivo at 20 mg/kg,[11],33%
same,inhibition in vivo at 100 mg/kg,[12],82%
same,Haptoglobin,[13],0.31 g/L
same,Plasma level,[14],102 µg/mL
same,Haptoglobin,[15],0.32 g/L
same,Change,[16],-5%
same,Change,[3],-7%
same,Change,[17],13%
same,Haptoglobin,[18],0.43 g/L
same,IC50,[19],> 400 µM
same,inhibition in vivo at 60 mg/kg,[20],46%
same,Change,[21],-3%
same,Plasma level,[22],64 µg/mL
same,inhibition in vivo at 100 mg/kg,[23],56%
same,Change,[24],-51%
same,Change,[25],-34%
same,logP,[6],0.34
same,IC50,[26],> 300 µM
same,inhibition in vivo at 20 mg/kg,[27],7%
same,Decrease,[8],26%
same,Plasma level,[28],172 µg/mL
same,inhibition in vivo at 40 mg/kg,[29],40%
same,inhibition in vivo at 60 mg/kg,[30],63%
same,Haptoglobin,[31],0.34 g/L
same,inhibition in vivo at 40 mg/kg,[32],35%
same,Plasma level,[33],267 µg/mL

# Source: ChEMBL document CHEMBL1125255, “Romazarit: a potential disease-modifying antirheumatic drug” (J Med Chem, 1991)
